Compound activity (PubChem BioAssay)
OX1R antag-1 – antagonists of human orexin 1 receptor (OX1R); Orexin/Hypocretin receptor type 1 (Homo sapiens), O43613; OX1R-expressing cells, FRET antagonist read-out; inhibition, % at 6.6 µM; 330,000 tested, 1.8% active; in the data active = inhibition mostly above about 38%, no sharp cut-off; inactive = mostly below about 40%;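 also: 0% = agonist challenge alone and 100% = reference antagonist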
Target sequence (O43613 whole entry, looked up): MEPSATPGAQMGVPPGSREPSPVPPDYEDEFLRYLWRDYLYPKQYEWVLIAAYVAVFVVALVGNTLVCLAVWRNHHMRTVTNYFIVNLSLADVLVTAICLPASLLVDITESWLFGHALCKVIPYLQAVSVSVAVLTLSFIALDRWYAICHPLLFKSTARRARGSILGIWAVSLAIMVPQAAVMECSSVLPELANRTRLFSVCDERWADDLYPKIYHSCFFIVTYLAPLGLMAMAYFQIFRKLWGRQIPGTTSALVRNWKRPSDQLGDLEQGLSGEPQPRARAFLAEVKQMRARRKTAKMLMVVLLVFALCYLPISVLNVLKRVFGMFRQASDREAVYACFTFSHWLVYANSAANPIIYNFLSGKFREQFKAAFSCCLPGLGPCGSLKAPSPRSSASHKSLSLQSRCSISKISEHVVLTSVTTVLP
OX1R antag-2 – OX1R (HCRTR1) antagonists, primary screen, fluorescence, CHO/OX1R cells, Fluo-8 calcium, orexin A; inhibition, % at 5 µM; Orexin/Hypocretin receptor type 1 (Homo sapiens), O43613; AID 434989, 2010; 330,000 tested, 0.43% active; Fluo-8 calcium fluorescence;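 active = inhibition above its plate's threshold, mean inhibition of all tested compounds on the plate plus 3 SD, cut at about 37% in these data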;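 also: 0% = orexin A challenge wells and 100% = SB-334867-A antagonist wells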
M1 ag parental – counter-screen for M1 agonists: effect in parental CHO-K1 cells; Fluo-8 calcium fluorescence; scaled to maximal ATP response, vehicle zero; activation, % at 3 µM; 360,000 tested, 0.48% active; AID 602248, 2012; in the data active = activation above about 15%;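 also: untransfected CHO-K1 host cells lacking M1 receptor as counterscreen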
CHO-K1 Ca antag – nonselective inhibitor or artifact in parental CHO-K1 cells; ATP-induced calcium, Fluo-8 fluorescence; 360,000 tested, 0.6% active; inhibition, % at 3 µM;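 active = inhibition above a per-plate cutoff, the plate's mean sample inhibition plus 3 SD, cut at about 24% in these data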;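 also: 0% = DMSO plus EC80 ATP and 100% = DMSO alone without ATP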
CHO parental Ca – ATP-evoked calcium signal inhibitors, parental CHO, primary screen, counter-screen for OX1R antagonist project, cell-based, fluorescence, Fluo-8 calcium dye. parental CHO-K1, ATP-induced calcium, Fluo-8 fluorescence. inhibition, % at 5.6 µM. 330,000 tested, 0.63% active. AID 463079, 2010;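 active = inhibition above that plate's mean sample inhibition plus 3 SD, cut at about 26% in these data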;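 also: 0% = ATP-challenged DMSO wells and 100% = DMSO wells without ATP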
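Material – parental CHO cells · Reagent – ATP stimulus · Compound – single nominal dose of 5.6 µM per compound · Detection – Fluo-8 fluorescence · Read-out basis – percent inhibition of calcium signal · Controls – ATP-challenged DMSO wells low, unchallenged DMSO wells high · Repeats – no replicates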
CHO-K1 Ca PAM – nonselective calcium activators in parental CHO-K1 cells, primary screen, counter-screen for M1 PAM project, cell-based, Fluo-8 calcium fluorescence, full deck, 1536-well | ATP EC20; 0% at ATP EC20, 100% at ATP max | activation, % at 3 µM | 360,000 tested, 0.02% active | AID 602247, 2012;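 active = activation above the run cutoff, the mean activation of all test compounds plus 3 SD, cut at about 40% in these data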;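 also: peak over basal fluorescence ratio in a 140 s read after ATP addition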
Numbers without * were called inactive; x = not tested or not shown. A selection: hits, their analogues and other compounds. The true share with any hit is near 2.9%.

SMILES | OX1R antag-1 | OX1R antag-2 | M1 ag parental | CHO-K1 Ca antag | CHO parental Ca | CHO-K1 Ca PAM
O=[N+]([O-])c1ccc(Oc2ncccn2)cc1 | 45* | -6 | 1 | -9 | -8 | 25
CCCC(=O)Nc1nc2c(C)c(Cl)ccc2s1 | 27 | -2 | 7 | -16 | 9 | 15
CCOC(=O)Cn1nc(C)c(NC(=O)CCc2ccc(OC)cc2)c1C | -3 | 6 | 17* | -7 | -3 | 16
CC1Sc2ccc(S(=O)(=O)N3CCC(C(=O)Nc4cccc(Cl)c4)CC3)cc2NC1=O (stereo not drawn) | 14 | 30 | 5 | 7 | 58* | -9
Cc1cc(Nc2cccc(Cl)c2)nc(-c2ccccc2O)n1 | 12 | 7 | 6 | 43* | 5 | 9
Cc1ccccc1C(=O)N=c1c(C#N)cc2c(=O)n3cccc(C)c3nc2n1Cc1ccco1 | 33 | -26 | x | x | -6 | x
Cn1c(/C=C/c2cccc(Br)c2)nc2ccccc2c1=O | 60* | 25 | 0 | -10 | -34 | 15
O=C(NCC1CCCO1)c1ccc([N+](=O)[O-])s1 (stereo not drawn) | 70* | -9 | 1 | -18 | 5 | 15
CCOC(=O)c1oc2ccc(S(=O)(=O)n3nc(-c4ccccc4)cc3N)cc2c1C | 18 | -6 | 1 | -4 | 32* | 10
COc1ccc([C@@H]2CC=C(C(=O)O)[C@H](c3ccc(Cl)cc3)N2S(=O)(=O)c2ccccc2C)cc1 | 48* | -14 | 0 | -3 | -26 | -7
CC(C)(C)c1cc(-c2ccccc2)n[nH]1 | 10 | -15 | 0 | 4 | -7 | -5
CC(C)c1ccc(CC(=O)N2CCC2(C)C(=O)Nc2cccc(C#N)c2)cc1 (stereo not drawn) | x | x | 7 | 15 | x | -1
Cn1ncc(Cl)c1C(=O)Nc1sc2c(c1C(N)=O)CCC2 | 76* | 13 | 0 | -9 | -24 | 8
Cc1ccc(C(=O)C2C(=O)C3CCC2C3)cc1 (stereo not drawn) | x | x | 0 | 1 | x | -9
COc1ccc(OC)c(-c2cc(C3CCN(c4cc(Cl)nc(N)n4)CC3)[nH]n2)c1 | 25 | 6 | 0 | 25* | 1 | -7
CCC(NC(=S)NCc1ccc(F)cc1)c1ccc(C(C)C)cc1 (stereo not drawn) | 19 | -3 | 8 | 0 | 42* | -4
O=C(Nc1nc2ccccc2[nH]1)NC1CCCCC1 | 25 | -29 | 23* | 11 | 3 | -2
O=C1C=CC(=O)N1Cc1ccccn1 | x | x | 1 | -13 | x | 7
NC(=O)Nc1ccc(Oc2ncc(C(F)(F)F)cc2Cl)cc1 | 3 | -15 | 0 | 2 | -11 | -11
CCN(CC)S(=O)(=O)c1ccc(Oc2ccc(S(=O)(=O)N(CC)CC)cc2)cc1 | 14 | 33 | 5 | 4 | 58* | 6
COc1cccc(/C=N\NS(=O)(=O)c2ccccc2)c1OC | 22 | -3 | 2 | -3 | -3 | 18
COc1ccccc1C1N(c2cc(Cl)ccc2OC)C(=O)C2CCCN21 (stereo not drawn) | 9 | -17 | 0 | 27* | -18 | -13
CCNC(=O)C1CCCN(C(=O)c2ccc(C)c(F)c2)CC1 (stereo not drawn) | x | x | 1 | -9 | x | 11
O=C(COc1cccc2ccccc12)Nc1ccc(Cl)cc1C(=O)O | 40 | -6 | 2 | -4 | -10 | -8
CCCn1c(SCC(=O)Nc2ccccc2Cl)n[nH]c1=O | 8 | -9 | 1 | -13 | -9 | 21
Cc1ccc(C(=O)Nc2cccc3cccnc23)cc1C | 68* | 35 | 0 | 10 | -21 | -11
Cc1ccc2cc(C#N)c(SCC(=O)N3CCCc4ccccc43)nc2c1C | -3 | -4 | 1 | -18 | -8 | 33
CCCN1C(=O)c2ccc(C(=O)Nc3nccs3)cc2C1=O | 45* | -7 | 1 | 5 | -6 | 5
